Results on 18 compounds are retold here after ChEMBL document CHEMBL3632545, “1,3-Disubstituted and 1,3,3-trisubstituted adamantyl-ureas with isoxazole as soluble epoxide hydrolase inhibitors” (Bioorg Med Chem Lett, 2015).

Each structure is given as a SMILES string. Converted amounts (≈) assume the structure as drawn.

For data set [1], the target named is T1, Bifunctional epoxide hydrolase 2 (Homo sapiens, UniProt P34913).
T1 sequence (P34913 whole entry): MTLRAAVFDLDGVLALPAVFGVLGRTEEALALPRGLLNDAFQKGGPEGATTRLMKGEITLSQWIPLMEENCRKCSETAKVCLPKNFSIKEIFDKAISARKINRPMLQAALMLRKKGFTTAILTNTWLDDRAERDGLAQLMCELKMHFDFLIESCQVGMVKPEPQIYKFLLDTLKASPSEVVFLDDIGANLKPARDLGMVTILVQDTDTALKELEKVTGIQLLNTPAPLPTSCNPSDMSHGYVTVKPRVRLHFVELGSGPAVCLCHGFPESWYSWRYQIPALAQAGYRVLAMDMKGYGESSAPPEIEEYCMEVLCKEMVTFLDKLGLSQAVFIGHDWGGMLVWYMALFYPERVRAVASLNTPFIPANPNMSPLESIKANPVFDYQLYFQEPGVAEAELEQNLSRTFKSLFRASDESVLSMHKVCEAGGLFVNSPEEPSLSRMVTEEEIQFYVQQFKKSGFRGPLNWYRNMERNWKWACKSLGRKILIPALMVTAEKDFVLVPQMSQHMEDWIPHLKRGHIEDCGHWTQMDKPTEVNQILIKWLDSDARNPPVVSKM
The data set can be described thus: Inhibition of recombinant human soluble epoxide hydrolase using CMNPC as substrate by kinetic fluorescent assay. In a few lines:
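Recombinant purified human sEH, CMNPC substrate, kinetic fluorescence read-out; IC50 derived. Where reported, values are the mean ± standard deviation of three separate measurements.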

A short description of data set [2]: Solubility of compound in sodium phosphate buffer at pH 7.4. Format: physicochemical. In a few lines:
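Measured in 0.1 M sodium phosphate buffer, pH 7.4, containing 1% DMSO; reported as a concentration range bracketing the solubility limit (μM).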

Data set [3] in a line: Metabolic stability in human liver microsomes assessed as compound remaining at 1 uM after 30 mins by LC/MS/MS analysis in absence of NADPH generating system. It counts as ADME. The note with it: read-out: Stability. Summed up:
(§1)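 Compound at 1 μM incubated with human liver microsomes (1 mg/mL) at 37°C for 30 minutes, with or without an NADPH generating system. Read-out is percent of compound remaining. Values are the average of triplicates ± standard deviation.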
On the technique in general: Liver microsomes are a subcellular fraction often used to study metabolism.

Data set [4] can be described thus: Metabolic stability in human liver microsomes assessed as compound remaining at 1 uM after 30 mins by LC/MS/MS analysis in presence of NADPH generating system. It counts as ADME. The note with it: read-out: Stability. Summed up: as §1

Broadly, the IC50 is the concentration that gives 50% inhibition. One may read the solubility as the dissolved amount per volume that the medium holds. A higher solubility goes with much dissolved substance. Consider `Cc1ccc(-c2cc(CNC(=O)NC34CC5CC(C)(CC(C)(C5)C3)C4)no2)cc1`, for which, in data set [1], the IC50 amounted to 0.0258 µM. This compound also registered a solubility in data set [2] of 125 µM (≈ 49.2 µg/mL). Further, the remaining at 0.5 h, 1 µM in data set [3] is 115%; in data set [4] it was 0.4%.

Turning to `Cc1cc(CNC(=O)NCC23CC4CC(CC(C4)C2)C3)on1`, the IC50 in data set [1] stood at 0.0067 µM. Moreover, the solubility in data set [2] is 450 µM (≈ 137 µg/mL). Moreover, the remaining at 0.5 h, 1 µM in data set [3] worked out at 72%; in data set [4], 2.9%.

On to `Cc1cc(C2CCCN2C(=O)NCC23CC4CC(CC(C4)C2)C3)on1` (stereo unspecified), for which, in data set [1], the IC50 was 0.091 µM. The compound also came in with a solubility in data set [2] of 575 µM (≈ 197 µg/mL).

Regarding `O=C(NCc1cc(-c2ccc(F)cc2)no1)NCC12CC3CC(CC(C3)C1)C2`, the IC50 in data set [1] amounted to 0.0105 µM. In data set [2], this compound gave a solubility of 50 µM (≈ 19.2 µg/mL).

Regarding `CC12CC3CC(C)(C1)CC(NC(=O)NCc1cc(-c4cccc(F)c4)no1)(C3)C2`, in data set [1], the IC50 stood at 0.017 µM. This compound gave a solubility in data set [2] of 75 µM (≈ 29.8 µg/mL). Moreover, the remaining at 0.5 h, 1 µM in data set [3] worked out at 92%; in data set [4], 0.4%.

`O=C(NCc1cc(-c2ccco2)on1)NCC12CC3CC(CC(C3)C1)C2`: in data set [1], the IC50 worked out at 0.0049 µM. Further, the solubility in data set [2] was 75 µM (≈ 26.7 µg/mL). For the same compound, the remaining at 0.5 h, 1 µM turned out to be 91% in data set [3] and 0.4% in data set [4].

Regarding `CC(C)c1cc(CN(C)C(=O)NCC23CC4CC(CC(C4)C2)C3)on1`, in data set [1], the IC50 is 0.191 µM. In data set [2], this compound registered a solubility of 350 µM (≈ 121 µg/mL).

With `O=C(NCc1cc(-c2cccc(F)c2)no1)NCC12CC3CC(CC(C3)C1)C2`, in data set [1], the IC50 worked out at 0.0166 µM. In data set [2], this compound displayed a solubility of 75 µM (≈ 28.8 µg/mL). Besides, the remaining at 0.5 h, 1 µM turned out to be 97% in data set [3] and 0.3% in data set [4].

On to `CC(C)c1cc(C2CCCN2C(=O)NCC23CC4CC(CC(C4)C2)C3)no1` (stereo unspecified), for which the IC50 in data set [1] stood at 0.247 µM. The solubility in data set [2] was determined as 250 µM (≈ 92.9 µg/mL).

As for `Cc1cc(C2CCCN2C(=O)NCC23CC4CC(CC(C4)C2)C3)no1` (stereo unspecified), the concentration for half-maximal inhibition (IC50) in data set [1] came out at 0.524 µM. Moreover, the solubility in data set [2] was found to be 525 µM (≈ 180 µg/mL).

Turning to `CC(C)c1cc(CN(C)C(=O)NCC23CC4CC(CC(C4)C2)C3)no1`, the IC50 in data set [1] came to 0.576 µM. This compound came in with a solubility in data set [2] of 200 µM (≈ 69.1 µg/mL).

For the compound `CCc1cc(CNC(=O)NCC23CC4CC(CC(C4)C2)C3)on1`, in data set [1], the IC50 came out at 0.0294 µM. In data set [2], this compound gave a solubility of 300 µM (≈ 95.2 µg/mL).

For the compound `Cc1cc(CNC(=O)NC23CC4CC(C)(CC(C)(C4)C2)C3)on1`, the half-maximal inhibitory concentration (IC50) in data set [1] was 0.123 µM. The compound also gave a solubility in data set [2] of 200 µM (≈ 63.5 µg/mL). Further, the remaining at 0.5 h, 1 µM in data set [3] worked out at 83%; in data set [4], 0.1%.

Turning to `CC(C)c1cc(CNC(=O)NCC23CC4CC(CC(C4)C2)C3)on1`, in data set [1], the IC50 was found to be 0.0446 µM. This compound also yielded a solubility in data set [2] of 125 µM (≈ 41.4 µg/mL).

As for `Cc1ccc(-c2cc(CNC(=O)NCC34CC5CC(CC(C5)C3)C4)no2)cc1`, in data set [1], the IC50 was 0.0154 µM. For the same compound, in data set [2], the concentration in solution (solubility) was 75 µM (≈ 28.5 µg/mL). In addition, the results for the remaining at 0.5 h, 1 µM in data set [3] and in data set [4] were 97% and 0.4%, respectively.

With `CC12CC3CC(C)(C1)CC(NC(=O)NCc1cc(-c4ccco4)on1)(C3)C2`, the 50% inhibitory concentration (IC50) in data set [1] turned out to be 0.0041 µM. This compound showed a solubility in data set [2] of 75 µM (≈ 27.7 µg/mL). The remaining at 0.5 h, 1 µM worked out at 95% in data set [3] and 0.3% in data set [4].

As to `COc1ccc(-c2cc(CNC(=O)NC34CC5CC(C)(CC(C)(C5)C3)C4)no2)cc1`, the IC50 in data set [1] was determined as 0.015 µM. In data set [2], this compound registered a solubility of 25 µM (≈ 10.2 µg/mL). Besides, the remaining at 0.5 h, 1 µM in data set [3] is 102%; in data set [4], 0.4%.

Regarding `COc1ccc(-c2cc(CNC(=O)NCC34CC5CC(CC(C5)C3)C4)no2)cc1`, the IC50 in data set [1] was determined as 0.0129 µM. The compound further yielded a solubility in data set [2] of 100 µM (≈ 39.6 µg/mL). In addition, the remaining at 0.5 h, 1 µM was determined as 87% in data set [3] and 0.8% in data set [4].
